Reference: ChEMBL document CHEMBL1152965, “Synthesis and in vitro antiplasmodial evaluation of 4-anilino-2-trichloromethylquinazolines” (Bioorg Med Chem, 2009)

Legend:
[1] = tested on: K562; test: Cytotoxicity against human K562 cells after 72 hrs by flow cytometry; format: cell-based; details: K562, 72 h
Summary of the method: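 Chemosensitive K562 subline, late log phase, in phenol-red-free RPMI with 10% serum. Compound range added in duplicate (DMSO <0.5%). After 72 h at 37 °C, 6% CO₂, cells stained with propidium iodide and live cells in a 100 µL sample counted by flow cytometry. IC50 from non-linear regression of dose-response curves, mean of three independent experiments.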

[2] = Selectivity index, ratio IC50 for human HepG2 cells to IC50 for chloroquine, pyrimethamine and proguanil-resistant Plasmodium falciparum W2; format: functional
Summary of the method: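 SI = HepG2 IC50 / W2 IC50. MTT 2 h, formazan dissolved in DMSO, absorbance 570 nm (ref 630 nm). Viability as % of untreated control, IC50 from dose-response curve.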

[3] = tested on: Plasmodium falciparum; test: Antimalarial activity as reduced parasitaemia after 48 hrs against chloroquine, pyrimethamine and proguanil-resistant Plasmodium falciparum W2 infected in type A+ human erythrocytes by flow cytometry; format: functional, organism-based; details: W2, 48 h
[4] = Selectivity index, ratio of IC50 for human K562 cells to IC50 for chloroquine, pyrimethamine and proguanil-resistant Plasmodium falciparum W2; format: toxicity, cell-based; details: K562 cells (cytotoxicity) versus Plasmodium falciparum W2, read-out: Ratio IC50
Summary of the method: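 SI = K562 IC50 / W2 IC50. Live cells counted by flow cytometry after propidium iodide stain. IC50 by non-linear regression, mean of three independent experiments.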

[5] = tested on: HepG2; test: Cytotoxicity against human HepG2 cells after 72 hrs by MTT assay; format: cell-based; details: HepG2, 72 h
Summary of the method: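 HepG2 cells plated in RPMI with 10% FBS and grown 24 h, then exposed to a range of compound concentrations for 72 h at 37 °C, 6% CO₂. MTT (5 mg/mL stock) added for 2 h, formazan dissolved in DMSO and read at 570 nm against 630 nm. Viability expressed as percent of untreated control. CC50 taken from the dose-response curve.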

[6] = tested on: Leishmania donovani; test: Antileishmanial activity against Leishmania donovani HOM/IN/01/2001 promastigotes after 72 hrs by flow cytometry; format: functional, organism-based; details: HOM/IN/01/2001, 72 h
Summary of the method: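 GFP-transfected promastigotes, log phase, in M199 with 10% FCS and 500 µg/mL G418, seeded at 10⁵ parasites/mL. Compounds in DMSO (final <0.5% v/v) added in duplicate over a concentration range. Incubated 72 h at 27 °C.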

[7] = tested on: Toxoplasma gondii; test: Antitoxoplasmic activity against Toxoplasma gondii tachyzoites infected in HFF assessed as beta-galactosidase activity after 96 hrs by colorimetric microtiter assay; format: functional, organism-based
Summary of the method: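 Tachyzoites of the PRU-β-Gal strain. 10⁴ HFF cells per well grown to confluence in phenol-red-free RPMI with 10% FCS. Monolayers infected with 2.10³ parasites per well for 3 h, then compounds in DMSO (final <0.5%) added in triplicate. Incubated 96 h at 37 °C, 6% CO₂. CPRG added at 500 µM final for a further 24 h. Read at 570/630 nm, blanked on uninfected wells. IC50 from three independent experiments.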

SMILES: COc1cccc(Nc2nc(C(Cl)(Cl)Cl)nc3ccccc23)c1
- IC50 [1]: 9 µM
- Ratio IC50 [2]: 0.1
- IC50 [3]: 4 µM
- selectivity ratio [4]: 2.3
- IC50 [5]: 0.5 µM

SMILES: Clc1cccc(Nc2nc(C(Cl)(Cl)Cl)nc3ccccc23)c1Cl
- IC50 [1]: > 60 µM
- Ratio IC50 [2]: 7.1
- IC50 [3]: 14 µM
- selectivity ratio [4]: > 4.3
- IC50 [5]: > 100 µM

SMILES: Clc1ccccc1Nc1nc(C(Cl)(Cl)Cl)nc2ccccc12
- IC50 [1]: > 50 µM
- Ratio IC50 [2]: 5.5
- IC50 [3]: 4.6 µM
- selectivity ratio [4]: > 10.9
- IC50 [5]: 25 µM

SMILES: Clc1ccc(Cl)c(Nc2nc(C(Cl)(Cl)Cl)nc3ccccc23)c1
- IC50 [1]: > 8 µM
- Ratio IC50 [2]: 17.6
- IC50 [3]: 1.7 µM
- selectivity ratio [4]: > 4.7
- IC50 [5]: 30 µM

SMILES: FC(F)(F)c1ccccc1Nc1nc(C(Cl)(Cl)Cl)nc2ccccc12
- IC50 [1]: 30 µM
- Ratio IC50 [2]: 1.4
- IC50 [3]: 7.4 µM
- selectivity ratio [4]: 4.1
- IC50 [5]: 10 µM

SMILES: Clc1ccc(Nc2nc(C(Cl)(Cl)Cl)nc3ccccc23)cc1Cl
- IC50 [1]: 9 µM
- Ratio IC50 [2]: 1.6
- IC50 [3]: 5 µM
- selectivity ratio [4]: 1.8
- IC50 [5]: 8 µM

SMILES: COc1ccccc1Nc1nc(C(Cl)(Cl)Cl)nc2ccccc12
- IC50 [1]: 60 µM
- Ratio IC50 [2]: 10
- IC50 [3]: 6 µM
- selectivity ratio [4]: 10
- IC50 [5]: 60 µM

SMILES: CN1CCN(c2nc(C(Cl)(Cl)Cl)nc3ccccc23)CC1
- IC50 [1]: 65 µM
- Ratio IC50 [2]: 13.4
- IC50 [3]: 5.6 µM
- selectivity ratio [4]: 11.6
- IC50 [5]: 75 µM

SMILES: ClC(Cl)(Cl)c1nc(Nc2ccccc2)c2ccccc2n1
- IC50 [1]: > 50 µM
- Ratio IC50 [2]: >4.5
- IC50 [3]: 11 µM
- selectivity ratio [4]: > 4.5
- IC50 [5]: > 50 µM

SMILES: ClC(Cl)(Cl)c1nc(NCc2ccccc2)c2ccccc2n1
- IC50 [1]: > 50 µM
- Ratio IC50 [2]: 1.9
- IC50 [3]: 6.9 µM
- selectivity ratio [4]: > 7.2
- IC50 [5]: 13 µM

SMILES: ClC(Cl)(Cl)c1nc(Nc2ccccc2Br)c2ccccc2n1
- IC50 [1]: > 30 µM
- Ratio IC50 [2]: >16.7
- IC50 [3]: 3 µM
- selectivity ratio [4]: > 10
- IC50 [5]: > 50 µM

SMILES: Cc1ccccc1Nc1nc(C(Cl)(Cl)Cl)nc2ccccc12
- IC50 [1]: 11 µM
- Ratio IC50 [2]: 3.4
- IC50 [3]: 7 µM
- selectivity ratio [4]: 1.6
- IC50 [5]: 24 µM

SMILES: Fc1ccc(Nc2nc(C(Cl)(Cl)Cl)nc3ccccc23)cc1
- IC50 [1]: > 125 µM
- Ratio IC50 [2]: >9.3
- IC50 [3]: 5.4 µM
- selectivity ratio [4]: > 23.1
- IC50 [5]: > 50 µM

SMILES: O=[N+]([O-])c1cccc(Nc2nc(C(Cl)(Cl)Cl)nc3ccccc23)c1
- IC50 [1]: 5 µM
- Ratio IC50 [2]: 3.3
- IC50 [3]: 3 µM
- selectivity ratio [4]: 1.7
- IC50 [5]: 10 µM

SMILES: COc1ccc(Nc2nc(C(Cl)(Cl)Cl)nc3ccccc23)cc1
- IC50 [1]: 8 µM
- Ratio IC50 [2]: 1.2
- IC50 [3]: 6 µM
- selectivity ratio [4]: 1.3
- IC50 [5]: 7 µM

SMILES: Clc1cc(Cl)cc(Nc2nc(C(Cl)(Cl)Cl)nc3ccccc23)c1
- IC50 [1]: 9 µM
- Ratio IC50 [2]: 2.5
- IC50 [3]: 4 µM
- selectivity ratio [4]: 2.2
- IC50 [5]: 10 µM

SMILES: ClC(Cl)(Cl)c1nc(N2CCCC2)c2ccccc2n1
- IC50 [1]: > 125 µM
- Ratio IC50 [2]: >6
- IC50 [3]: 41.5 µM
- selectivity ratio [4]: > 3
- IC50 [5]: > 250 µM

SMILES: Cc1nc(Nc2cccc(Cl)c2)c2ccccc2n1
- IC50 [1]: 27 µM
- Ratio IC50 [2]: 0.7
- IC50 [3]: 55 µM
- selectivity ratio [4]: 0.5
- IC50 [5]: 40 µM

SMILES: Fc1cccc(Nc2nc(C(Cl)(Cl)Cl)nc3ccccc23)c1
- IC50 [1]: 15 µM
- Ratio IC50 [2]: 1
- IC50 [3]: 4 µM
- selectivity ratio [4]: 3.8
- IC50 [5]: 16 µM

SMILES: CCCCNc1nc(C(Cl)(Cl)Cl)nc2ccccc12
- IC50 [1]: > 50 µM
- Ratio IC50 [2]: 1.1
- IC50 [3]: 14.3 µM
- selectivity ratio [4]: > 3.5
- IC50 [5]: 16 µM

SMILES: Clc1ccc(Nc2nc(C(Cl)(Cl)Cl)nc3ccccc23)cc1
- IC50 [1]: 14 µM
- Ratio IC50 [2]: 3
- IC50 [3]: 3 µM
- selectivity ratio [4]: 4.7
- IC50 [5]: 9 µM

SMILES: ClC(Cl)(Cl)c1nc(Nc2ccc(Br)cc2)c2ccccc2n1
- IC50 [1]: 15 µM
- Ratio IC50 [2]: 5.7
- IC50 [3]: 1.5 µM
- selectivity ratio [4]: 10
- IC50 [5]: 10 µM

SMILES: Cc1cccc(Nc2nc(C(Cl)(Cl)Cl)nc3ccccc23)c1
- IC50 [1]: 9 µM
- Ratio IC50 [2]: 5.2
- IC50 [3]: 2.3 µM
- selectivity ratio [4]: 3.9
- IC50 [5]: 12 µM

SMILES: ClC(Cl)(Cl)c1nc(N2CCOCC2)c2ccccc2n1
- IC50 [1]: > 125 µM
- Ratio IC50 [2]: >2
- IC50 [3]: 14.9 µM
- selectivity ratio [4]: > 8.4
- IC50 [5]: 63 µM

SMILES: O=[N+]([O-])c1ccc(Nc2nc(C(Cl)(Cl)Cl)nc3ccccc23)cc1
- IC50 [1]: 5 µM
- Ratio IC50 [2]: 2.1
- IC50 [3]: 2.8 µM
- selectivity ratio [4]: 1.8
- IC50 [5]: 6 µM

SMILES: Clc1cccc(Cl)c1Nc1nc(C(Cl)(Cl)Cl)nc2ccccc12
- IC50 [1]: 10 µM
- Ratio IC50 [2]: 1.1
- IC50 [3]: 21.9 µM
- selectivity ratio [4]: 0.5
- IC50 [5]: 23 µM

SMILES: Fc1ccccc1Nc1nc(C(Cl)(Cl)Cl)nc2ccccc12
- IC50 [1]: 30 µM
- Ratio IC50 [2]: 1.1
- IC50 [3]: 9 µM
- selectivity ratio [4]: 3.3
- IC50 [5]: 10 µM

SMILES: ClC(Cl)(Cl)c1nc(NC2CCCCCC2)c2ccccc2n1
- IC50 [1]: > 50 µM
- Ratio IC50 [2]: 3.7
- IC50 [3]: 5.1 µM
- selectivity ratio [4]: > 9.8
- IC50 [5]: 19 µM

SMILES: ClC(Cl)(Cl)c1nc(Nc2cccc3ccccc23)c2ccccc2n1
- IC50 [1]: 5 µM
- Ratio IC50 [2]: 2.5
- IC50 [3]: 6 µM
- selectivity ratio [4]: 0.8
- IC50 [5]: 15 µM

SMILES: FC(F)(F)Oc1ccc(Nc2nc(C(Cl)(Cl)Cl)nc3ccccc23)cc1
- IC50 [1]: 6 µM
- Ratio IC50 [2]: 2.1
- IC50 [3]: 2.9 µM
- selectivity ratio [4]: 2.1
- IC50 [5]: 6 µM

SMILES: O=[N+]([O-])c1ccccc1Nc1nc(C(Cl)(Cl)Cl)nc2ccccc12
- IC50 [1]: > 60 µM
- Ratio IC50 [2]: >33.3
- IC50 [3]: 3 µM
- selectivity ratio [4]: > 20
- IC50 [5]: > 100 µM

SMILES: FC(F)(F)c1cc(Nc2nc(C(Cl)(Cl)Cl)nc3ccccc23)cc(C(F)(F)F)c1
- IC50 [1]: 10 µM
- Ratio IC50 [2]: 1
- IC50 [3]: 3 µM
- selectivity ratio [4]: 3.3
- IC50 [5]: 3 µM

SMILES: Cc1nc(Nc2cccc(C(F)(F)F)c2)c2ccccc2n1
- IC50 [1]: 10 µM
- Ratio IC50 [2]: 0.5
- IC50 [3]: 42.5 µM
- selectivity ratio [4]: 0.2
- IC50 [5]: 20 µM

SMILES: Cc1ccc(Nc2nc(C(Cl)(Cl)Cl)nc3ccccc23)cc1
- IC50 [1]: 6 µM
- Ratio IC50 [2]: 3.3
- IC50 [3]: 2.4 µM
- selectivity ratio [4]: 2.5
- IC50 [5]: 8 µM

SMILES: FC(F)(F)c1ccc(Nc2nc(C(Cl)(Cl)Cl)nc3ccccc23)cc1
- IC50 [1]: 4 µM
- Ratio IC50 [2]: 3.8
- IC50 [3]: 1.6 µM
- selectivity ratio [4]: 2.5
- IC50 [5]: 6 µM

SMILES: C[C@@H]1[C@H](O)[C@@H](C)/C=C/C=C/C=C/C=C/C=C/C=C/C=C/[C@H](O[C@@H]2O[C@H](C)[C@@H](O)[C@H](N)[C@@H]2O)C[C@@H]2O[C@](O)(C[C@@H](O)C[C@@H](O)[C@H](O)CC[C@@H](O)C[C@@H](O)CC(=O)O[C@H]1C)C[C@H](O)[C@H]2C(=O)O [AMPHOTERICIN B]
- IC50 [6]: 0.08 µM
- IC50 [1]: 17 µM
- IC50 [5]: 10 µM

SMILES: CCN(CC)CCCC(C)Nc1ccnc2cc(Cl)ccc12 (centres undefined) [CHLOROQUINE]
- IC50 [1]: 32 µM

SMILES: COc1cccc2c1C(=O)c1c(O)c3c(c(O)c1C2=O)C[C@@](O)(C(=O)CO)C[C@@H]3O[C@H]1C[C@H](N)[C@H](O)[C@H](C)O1 [DOXORUBICIN]
- IC50 [1]: 0.06 µM
- IC50 [5]: 0.2 µM

SMILES: C[C@H]1c2cccc(O)c2C(=O)C2=C(O)[C@]3(O)C(=O)C(C(N)=O)=C(O)[C@@H](N(C)C)[C@@H]3[C@@H](O)[C@@H]21.O [DOXYCYCLINE]
- IC50 [1]: 15 µM
- Ratio IC50 [2]: 3.1
- IC50 [3]: 6.5 µM
- selectivity ratio [4]: 2.3
- IC50 [5]: 20 µM

SMILES: CCc1nc(N)nc(N)c1-c1ccc(Cl)cc1 [PYRIMETHAMINE]
- IC50 [7]: 2 µM
- IC50 [1]: 5 µM
- IC50 [5]: 30 µM
